From article PMC3776988 (British Journal of Cancer, 2013)
Starred links: 1 amine or outer side, 2 acyl side, 3 side chain; linkers in the order of their positions; H or OH if unused. Positions of bridges follow the written chain, without caps; N, C: chain ends. Non-standard residues stand in square brackets, D forms with d. Residues, ends and D or L forms follow the SMILES beside them. *: point of attachment. X1 = CC[C@H](C)[C@@H](N[*:1])[C@@H](O)CC(=O)O[C@H](C(=O)[C@H](C)C(=O)[*:2])C(C)C; NMeY = CN[C@@H](Cc1ccc(O)cc1)C(=O)O; dNMeL = CN[C@H](CC(C)C)C(=O)O; Pyruvoyl = CC(=O)C(=O)*

Tests used:
[1] = test system: patients with advanced malignant melanoma; assay: Phase II stage toxicity; assay type: in vivo, human; conditions: single-agent plitidepsin 3.2 mg m^−2
Outline: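 Previously untreated adults with advanced melanoma (ECOG PS ⩽2) were randomised without stratification to plitidepsin 3.2 mg m−2 as a 1-h i.v. infusion on days 1, 8 and 15 q4wk. Day-1 dosing could be delayed up to 2 weeks, and day-8/15 doses were skipped if retreatment criteria were unmet. Up to two dose reductions were allowed. Patients receiving ⩾1 infusion were evaluable; AEs were graded by NCI-CTCAE v.3.0.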

patients = conditions: plitidepsin 1-h weekly schedule; ref Izquierdo et al, 2008; cited from earlier work
[2] = test system: patients with metastatic/advanced melanoma; conditions: cited from earlier work

| Structure (SMILES) | Febrile neutropenia [1] | Grade 3 ALT increases, % of patients [1] [%] | Omissions because of treatment-related transaminase increases [1] [%] | Patients who skipped at least one plitidepsin infusion [1] [%] | Single-agent RD (patients) [mg m^−2] | Responses to single-agent DTIC, % of patients ([2]; generally short lived, ref Falkson et al, 1998, Chapman et al, 1999, Chiarion Sileni et al, 2001, Avril et al, 2004, Bedikian et al, 2006, Schadendorf et al, 2006, Patel et al, 2011) | Response rates reported for single-agent DTIC ([2]; reported range) |
| --- | --- | --- | --- | --- | --- | --- | --- |
| CC[C@H](C)[C@H]1NC(=O)[C@@H](NC(=O)[C@@H](CC(C)C)N(C)C(=O)[C@@H]2CCCN2C(=O)C(C)=O)[C@@H](C)OC(=O)[C@H](Cc2ccc(OC)cc2)N(C)C(=O)[C@@H]2CCCN2C(=O)[C@H](CC(C)C)NC(=O)[C@@H](C)C(=O)[C@H](C(C)C)OC(=O)C[C@@H]1O [Plitidepsin, plitidepsin] (Pyruvoyl-P[dNMeL]T[X1]LP[NMeY](Me); ester 3-C) | no cases | 10 | 25 | 47 | 3.2 |  |  |
| CN(C)/N=N/c1[nH]cnc1C(N)=O [DTIC, Dacarbazine] |  |  |  |  |  | 6–15% | 5–15% |
